Data: ChEMBL document CHEMBL1127590 (J Med Chem, 1994)

Experiments:
[1] = Half-life after intravenous administration of 5 mg/kg/day dose in male beagles; assay type: ADME, organism-based, Canis lupus familiaris; design: route intravenous; conditions: beagle, dog, in vivo
In short: (§1)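 Male beagles received iv doses of 5 or 10 mg/kg from 5 mg/mL solutions in aqueous 40% (w/v) Molecusol, and some also received oral doses. Heparinized blood was sampled from 0 min to 24 h and assayed by HPLC (UV 304 nm, or thermospray MS). AUC∞ was calculated by the trapezoidal rule.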

[2] = In vitro inhibitory activity against human adrenal 3-beta hydroxy-delta 5-teroid isomerase
In short: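 Microsomes were prepared from human adrenal tissue by homogenization and differential centrifugation. Inhibitor in 50% DMSO was preincubated 10 min at 37 °C in 100 mM potassium phosphate pH 7.5 with 1 mM NAD+. The reaction was started with 100 nM [3H]DHEA and quenched in ethanol after 15 min. DHEA-to-androstenedione conversion was measured by radio-HPLC.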

Rattus norvegicus [3] = assay: In vivo inhibition of T stimulated prostate growth in rats was reported after oral administration at a dose 10 mg/kg/day
[4] = biological target: T1, 3-oxo-5-alpha-steroid 4-dehydrogenase 1 (Homo sapiens, UniProt P18405); assay: In vitro inhibitory activity against human type 1 5-alpha reductase
T1 sequence (P18405 whole entry): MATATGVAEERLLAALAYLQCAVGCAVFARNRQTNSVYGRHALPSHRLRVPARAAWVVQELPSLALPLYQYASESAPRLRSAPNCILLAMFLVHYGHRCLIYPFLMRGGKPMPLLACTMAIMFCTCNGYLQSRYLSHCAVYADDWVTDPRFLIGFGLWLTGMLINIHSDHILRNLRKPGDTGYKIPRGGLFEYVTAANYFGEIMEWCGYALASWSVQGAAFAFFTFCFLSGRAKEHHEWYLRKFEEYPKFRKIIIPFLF
In short: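 Used microsomes from baculovirus-infected SF-9 cells expressing recombinant human type 1 5AR, at final enzyme 0.05–5 nM. Buffer at pH 7 and 37 °C contained an NADPH-regenerating system. Inhibitor was preincubated 10 min before adding 100 nM [3H]testosterone.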

[5] = biological target: T2, 3-oxo-5-alpha-steroid 4-dehydrogenase 2 (Homo sapiens, UniProt P31213); assay: In vitro inhibitory activity against human type 2 5-alpha reductase
T2 sequence (P31213 whole entry): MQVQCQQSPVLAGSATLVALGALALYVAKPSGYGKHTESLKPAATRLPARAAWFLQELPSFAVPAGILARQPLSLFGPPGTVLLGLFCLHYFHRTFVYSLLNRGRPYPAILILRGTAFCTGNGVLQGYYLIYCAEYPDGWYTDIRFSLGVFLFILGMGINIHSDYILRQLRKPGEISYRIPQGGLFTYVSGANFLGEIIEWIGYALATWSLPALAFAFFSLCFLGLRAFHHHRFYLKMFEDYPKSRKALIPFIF

Rattus norvegicus [6] = assay: In vivo inhibition of T stimulated prostate growth in rats was reported after oral administration at a dose 10 mg/kg/day; assay type: functional, Prostate gland
In short: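 Rats were castrated, and 7 days later dosed orally once daily for 7 days at 10 mg/kg/day in 1 part cremophor:2 parts saline:0.5% Tween 80 (8 rats/group). Testosterone (40 μg/kg sc in corn oil) was given 4 h after each dose. Ventral prostates were weighed on day 8. Weight reduction was expressed as a percent of the finasteride reduction versus T-treated vehicle controls.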

[7] = Bioavailability in dog (male Beagle) i.v. administration; assay type: ADME, organism-based, Canis lupus familiaris; conditions: in vivo, po, in the assay text read “oral administration” for “[…]”; in short: as §1
[8] = Half-life after intravenous administration of 10 mg/kg/day dose in male beagles; assay type: ADME, organism-based, Canis lupus familiaris; design: route intravenous; conditions: beagle, dog, in vivo; in short: as §1

| SMILES | half-life [1] [h] | Ki [2] [nM] | Ki [4] [nM] | IC50 [5] [nM] | bioavailability [7] [%] | half-life [8] [h] | Reduction (Rattus norvegicus [3]) [%] | Reduction (Rattus norvegicus [6]) [%] |
| --- | --- | --- | --- | --- | --- | --- | --- | --- |
| CCN(CC)C(=O)[C@H]1CCC2C3CN(C)C4=CC(=O)CC[C@]4(C)C3CC[C@@]21C (stereo not given in full) | – | 3.6 | 180 | 2.3 | – | – | – | 52 |
| CC(C)CC(=O)[C@H]1CCC2C3CN(C)C4=CC(=O)CC[C@]4(C)C3CC[C@@]21C (stereo not given in full) | 2.2 | 1.1 | 3.1 | – | – | – | 5 | – |
| C[C@]12CCC(=O)C=C1NCC1C2CC[C@@]2(C)C1CC[C@@H]2C(=O)NC(c1ccccc1)c1ccccc1 (stereo not given in full) | 4.8 | 150 | – | < 0.1 | 79 | – | 95 | – |
| C[C@]12C=CC(=O)C=C1NCC1C2CC[C@@]2(C)C1CC[C@@H]2C(=O)NC12CC3CC(CC(C3)C1)C2 (stereo not given in full) | – | 1000 | 74 | < 0.1 | – | – | – | 14 |
| CN1CC2C(CC[C@@]3(C)C2CC[C@@H]3C(=O)NC(c2ccccc2)c2ccccc2)[C@@]2(C)CCC(=O)C=C12 (stereo not given in full) | – | 11 | 6.4 | 0.2 | – | – | – | 13 |
| CC1=C2NCC3C(CC[C@@]4(C)C3CC[C@@H]4C(=O)NC34CC5CC(CC(C5)C3)C4)[C@@]2(C)CCC1=O (stereo not given in full) | – | 9 | 1.1 | < 0.1 | – | – | – | 24 |
| CC(C)(C)NC(=O)[C@H]1CC[C@H]2[C@@H]3CC[C@H]4NC(=O)C=C[C@]4(C)[C@H]3CC[C@]12C [FINASTERIDE] | – | 11000 | – | – | 69 | 4.2 | – | 100 |
| C[C@]12C=CC(=O)C=C1NCC1C2CC[C@@]2(C)C1CC[C@@H]2C(=O)NC(c1ccccc1)c1ccccc1 (stereo not given in full) | – | 990 | 48 | < 0.1 | – | – | – | 0 |
| C[C@]12CCC(=O)C=C1NCC1C2CC[C@@]2(C)C1CC[C@@H]2C(=O)NC(c1ccc(Cl)cc1)c1ccc(Cl)cc1 (stereo not given in full) | 12 | 510 | – | – | – | – | 74 | – |
| CN1CC2C(CC[C@@]3(C)C2CC[C@@H]3C(=O)NC(C)(C)C)[C@@]2(C)CCC(=O)C=C12 (stereo not given in full) | – | 6.6 | 87 | – | 80 | 1.4 | – | 54 |

Further molecules by falling Ki [2], results first:

| half-life [1] [h] | Ki [2] [nM] | Ki [4] [nM] | IC50 [5] [nM] | bioavailability [7] [%] | half-life [8] [h] | SMILES | Reduction (Rattus norvegicus [3]) [%] | Reduction (Rattus norvegicus [6]) [%] |
| --- | --- | --- | --- | --- | --- | --- | --- | --- |
| 5.2 | 320 | – | – | – | – | C[C@]12CCC(=O)C=C1NCC1C2CC[C@@]2(C)C1CC[C@@H]2C(=O)NC(c1ccc(F)cc1)c1ccc(F)cc1 (stereo not given in full) | 90 | – |
| – | 78 | 11 | – | – | 1.8 | C[C@]12CCC(=O)C=C1NCC1C2CC[C@@]2(C)C1CC[C@@H]2C(=O)NC12CC3CC(CC(C3)C1)C2 (stereo not given in full) | – | 38 |
| – | 18 | 3.6 | < 0.1 | – | – | CC1=C2NCC3C(CC[C@@]4(C)C3CC[C@@H]4C(=O)NC(c3ccccc3)c3ccccc3)[C@@]2(C)CCC1=O (stereo not given in full) | – | 38 |
| – | 9.2 | 12 | 1.4 | – | – | CC1=C2NCC3C(CC[C@@]4(C)C3CC[C@@H]4C(=O)NC(C)(C)C)[C@@]2(C)CCC1=O (stereo not given in full) | – | 0 |
| – | 2.7 | 8.5 | < 0.1 | – | – | CN1CC2C(CC[C@@]3(C)C2CC[C@@H]3C(=O)NC23CC4CC(CC(C4)C2)C3)[C@@]2(C)CCC(=O)C=C12 (stereo not given in full) | – | 12 |
